{"data": "Experimental data pooled from the literature", "KCNH2": "Voltage-gated inwardly rectifying potassium channel KCNH2 (KCNH2, Homo sapiens, UniProt Q12809)", "ABCB11": "Bile salt export pump (ABCB11, Homo sapiens, UniProt O95342)"}
{"SMILES": "O=C(COc1ccc(Cl)cc1)NC12CC(c3nnc([C@H]4C[C@@H](OC(F)(F)F)C4)o3)(C1)C2", "test system": "human, plasma", "conditions": "oral, 800 mg, single dose, fasted, healthy volunteers", "endpoint": "Tmax", "value": "36 h"}
{"SMILES": "COc1ccc2c(c1)CN(C(=O)CCN1CCC(Cc3ccccc3)CC1)CC[S@@+]2[O-]", "test system": "male human, plasma", "conditions": "intravenous, 0.01 mg/kg, healthy volunteers", "endpoint": "Tmax", "value": "0 h"}
{"SMILES": "CC(=O)N1CCC(C(=O)N2CCN3C(=O)c4cc(-c5ccccc5)ccc4NC(=O)C3C2)CC1 (stereo not drawn)", "tested on": "KCNH2", "assay": "ion current, inhibitor, patch clamp", "test system": "HEK293", "conditions": "1 µM", "endpoint": "inhibition", "value": "5.6%"}
{"SMILES": "Cn1c(=O)c2[nH]cnc2n(C)c1=O", "test system": "male Sprague-Dawley rat, plasma", "conditions": "intravenous, 11.25 mg/kg", "endpoint": "MRT(0-inf)", "value": "6.51 h"}
{"SMILES": "CCOC(=O)C1=C(CN2CCC[C@@H]2C(=O)Nc2ccc(B(O)O)cc2)NC(c2nccs2)=N[C@H]1c1ccc(F)cc1Br", "tested on": "KCNH2", "assay": "ion current, inhibitor, patch clamp", "test system": "HEK293", "conditions": "100 µM, pH 7.4", "endpoint": "inhibition", "value": "94.8%"}
{"SMILES": "NC/C(=C\\F)COc1cccc(Cn2c(=S)[nH]c(=O)c3[nH]cnc32)c1", "tested on": "ABCB11", "assay": "transporter uptake, inhibitor, radiometric", "conditions": "30 µM", "endpoint": "inhibition", "value": "< 50%"}
{"SMILES": "COc1cc(N)c(Cl)cc1C(=O)NC1CCN(CCCOc2ccc(F)cc2)CC1OC (stereo not drawn)", "tested on": "KCNH2", "assay": "ion current, inhibitor, patch clamp", "test system": "HEK293", "conditions": "10 nM, pH 7.4", "endpoint": "inhibition", "value": "39%"}
{"SMILES": "CC(C)n1ncc2c(C(=O)NCC3(C)CNC3)cc(C3CC3)nc21", "tested on": "RD", "assay": "cell growth or viability, neutral red", "conditions": "0.33 µM", "endpoint": "viability", "value": "98.1%"}
{"SMILES": "COc1cccc(OC)c1-c1cc(C(=O)NC2(C(=O)O)C3CC4CC(C3)CC2C4)nn1-c1ccc(C(=O)N(C)CCCN(C)CCCN(C)C(=O)CN2CCN(CC(=O)[O-])CCN(CC(=O)[O-])CCN(CC(=O)[O-])CC2)cc1C(C)C.[177Lu+3] (stereo not drawn)", "tested on": "HT-29", "test system": "stomach", "conditions": "7 days, tumour-bearing", "endpoint": "tracer uptake", "value": "0.09 %ID/g"}
{"SMILES": "N[C@H]1C(O)O[C@H](CO)[C@@H](O)[C@@H]1O (stereo partly drawn)", "tested on": "Caco-2", "assay": "cell growth or viability, CCK-8", "conditions": "10 mM", "endpoint": "viability", "value": "102%"}
{"SMILES": "COc1nc(-c2cccc(-c3ccccc3)c2C)ccc1CNCCNC(=O)CCCCCCCCCCC(=O)N1CCN(CCNC(=O)c2cc3c(=O)n4cccc(C)c4nc3n(CCc3cccs3)c2=N)CC1", "test system": "male Sprague-Dawley rat, plasma", "conditions": "oral, 40 mg/kg", "endpoint": "MRT(0-inf)", "value": "13.6 h"}
{"SMILES": "C[C@H]1Oc2cc(cnc2N)-c2c(nn(C)c2C#N)CN(C)C(=O)c2ccc(F)cc21", "test system": "Sprague-Dawley rat, plasma", "conditions": "intravenous, 1 mg/kg, single dose", "endpoint": "MRT(0-inf)", "value": "4.96 h"}
{"SMILES": "CC(C)n1cc(C#N)c2cc(-n3cc(C(=O)O)cn3)ccc21", "test system": "human, plasma", "conditions": "oral, 300 mg, single dose, fasted, healthy volunteers", "endpoint": "Tmax", "value": "4.01 h"}
{"SMILES": "CN1C[C@H](COc2nccc3c(NCc4ccco4)cc(Cl)nc23)OC1=O", "tested on": "KCNH2", "assay": "ion current, inhibitor", "test system": "HEK293", "conditions": "10 µM", "endpoint": "inhibition", "value": "21.4%"}
{"SMILES": "O=C(O)COc1cccc(-c2nc(Nc3ccc4[nH]ncc4c3)c3ccccc3n2)c1", "tested on": "ABCB11", "assay": "transporter uptake, inhibitor, radiometric", "endpoint": "IC50", "value": "48.2 µM"}
